Reference: ChEMBL document CHEMBL1143997, “Further structural optimization of cis-(6-benzhydryl-piperidin-3-yl)-benzylamine and 1,4-diazabicyclo[3.3.1]nonane derivatives by introducing an exocyclic hydroxyl group: interaction with dopamine, serotonin, and norepinephrine transporters” (Bioorg Med Chem, 2008)

Experiments:
[1] = target: T1, Sodium-dependent dopamine transporter (Rattus norvegicus, UniProt P23977); assay: Displacement of [3H]WIN-from DAT in rat striatum
Method in brief: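 Compounds dissolved in DMSO, diluted in 10% DMSO, final 0.5% DMSO. At least five concentrations in triplicate spaced around IC50. IC50 from nonlinear curve fitting, converted to Ki by Cheng-Prusoff. Mean ± SEM of 3–8 independent experiments.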

[2] = target: T1, Sodium-dependent dopamine transporter; assay: Inhibition of [3H]dopamine uptake in DAT in rat striatum; format: tissue-based
Method in brief: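 Rat striatal tissue; [3H]DA accumulation measured. Nonspecific uptake defined with 100 uM cocaine. Compounds dissolved in DMSO, final 0.5% DMSO. At least five triplicate concentrations spaced around IC50. Nonlinear curve fit, with Ki from Cheng-Prusoff. Mean ± SEM of 3–8 independent experiments done in triplicate.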

[3] = target: Sodium-dependent serotonin transporter (Rattus norvegicus, UniProt P31652); assay: Inhibition of [3H]5HT uptake in SERT in rat cerebral cortex; format: tissue-based
Sequence of Sodium-dependent serotonin transporter (P31652 whole entry): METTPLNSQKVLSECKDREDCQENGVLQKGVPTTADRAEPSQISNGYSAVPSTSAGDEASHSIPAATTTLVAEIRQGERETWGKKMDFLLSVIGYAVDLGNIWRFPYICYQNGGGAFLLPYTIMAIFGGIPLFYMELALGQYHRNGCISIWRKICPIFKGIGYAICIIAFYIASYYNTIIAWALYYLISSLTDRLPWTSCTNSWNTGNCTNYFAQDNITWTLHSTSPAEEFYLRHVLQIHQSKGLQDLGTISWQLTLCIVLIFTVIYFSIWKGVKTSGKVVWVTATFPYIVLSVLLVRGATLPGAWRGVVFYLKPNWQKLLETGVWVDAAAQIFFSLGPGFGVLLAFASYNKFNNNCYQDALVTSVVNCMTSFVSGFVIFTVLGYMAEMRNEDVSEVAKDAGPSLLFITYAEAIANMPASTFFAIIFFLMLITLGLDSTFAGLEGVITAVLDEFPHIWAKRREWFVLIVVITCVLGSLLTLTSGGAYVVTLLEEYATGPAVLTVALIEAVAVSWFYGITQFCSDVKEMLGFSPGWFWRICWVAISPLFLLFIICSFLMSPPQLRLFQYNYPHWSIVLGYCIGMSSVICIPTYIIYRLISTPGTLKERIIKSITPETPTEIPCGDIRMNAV
Method in brief: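 Rat cerebral cortex; [3H]5-HT accumulation measured. Nonspecific uptake defined with 10 uM citalopram. Compounds dissolved in DMSO, final 0.5% DMSO. At least five triplicate concentrations spaced around IC50. Nonlinear fit, with Ki by Cheng-Prusoff. Mean ± SEM of 3–8 independent experiments in triplicate.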

[4] = target: Norepinephrine transporter (Rattus norvegicus, UniProt Q9WTR4); assay: Inhibition of [3H]NE uptake in NET in rat cerebral cortex; format: tissue-based
Sequence of Norepinephrine transporter (Q9WTR4 whole entry): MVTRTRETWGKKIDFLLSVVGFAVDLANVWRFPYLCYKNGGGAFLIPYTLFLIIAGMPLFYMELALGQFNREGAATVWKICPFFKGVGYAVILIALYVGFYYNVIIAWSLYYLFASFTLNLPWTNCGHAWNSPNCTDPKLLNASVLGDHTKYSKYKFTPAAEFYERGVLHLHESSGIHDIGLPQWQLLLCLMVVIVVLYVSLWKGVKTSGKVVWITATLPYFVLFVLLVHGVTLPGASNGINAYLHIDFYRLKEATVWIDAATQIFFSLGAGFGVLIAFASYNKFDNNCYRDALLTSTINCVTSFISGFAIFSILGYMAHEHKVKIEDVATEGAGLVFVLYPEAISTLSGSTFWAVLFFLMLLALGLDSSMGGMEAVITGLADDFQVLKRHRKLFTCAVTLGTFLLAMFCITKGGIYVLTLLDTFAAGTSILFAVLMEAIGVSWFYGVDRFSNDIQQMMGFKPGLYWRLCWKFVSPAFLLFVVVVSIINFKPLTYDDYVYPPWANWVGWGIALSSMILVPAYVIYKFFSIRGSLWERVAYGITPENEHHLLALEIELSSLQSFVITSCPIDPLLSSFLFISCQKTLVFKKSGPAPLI

[5] = species: Rattus norvegicus; assay: Ratio of Ki for SERT to Ki for DAT in rat brain; format: tissue-based
[6] = species: Rattus norvegicus; assay: Ratio of Ki for NET to Ki for DAT in rat brain; format: tissue-based
[7] = target: Sodium-dependent dopamine transporter (Rattus norvegicus) (UniProt P23977); assay: Ratio of [3H]DA uptake to [3H]WIN-binding to DAT in rat brain; format: tissue-based
Sequence of Sodium-dependent dopamine transporter (Rattus norvegicus) (P23977 whole entry): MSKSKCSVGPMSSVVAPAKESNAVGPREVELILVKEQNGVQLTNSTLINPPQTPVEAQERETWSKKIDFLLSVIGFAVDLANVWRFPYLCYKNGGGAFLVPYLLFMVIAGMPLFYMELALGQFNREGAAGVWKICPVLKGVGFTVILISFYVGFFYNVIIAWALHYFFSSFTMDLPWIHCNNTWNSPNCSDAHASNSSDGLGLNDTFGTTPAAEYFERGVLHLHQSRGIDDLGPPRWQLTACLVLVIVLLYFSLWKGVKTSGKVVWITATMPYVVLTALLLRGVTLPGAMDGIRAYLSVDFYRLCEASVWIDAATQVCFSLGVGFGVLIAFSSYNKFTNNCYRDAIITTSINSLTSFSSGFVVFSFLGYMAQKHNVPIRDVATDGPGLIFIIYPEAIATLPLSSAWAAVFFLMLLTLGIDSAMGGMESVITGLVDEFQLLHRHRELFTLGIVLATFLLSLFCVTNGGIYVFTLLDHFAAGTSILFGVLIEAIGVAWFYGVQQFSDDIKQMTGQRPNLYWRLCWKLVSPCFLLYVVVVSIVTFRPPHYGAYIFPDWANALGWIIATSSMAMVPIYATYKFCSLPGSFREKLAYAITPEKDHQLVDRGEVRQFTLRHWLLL

T1 sequence (P23977 whole entry): as above

O[C@@H](CCN1CCN2C[C@@H]1CC[C@H]2C(c1ccccc1)c1ccccc1)c1ccc(F)cc1
Ki [1]: 13.5 nM
Ki [2]: 8.63 nM
Ki [3]: 1480 nM
Ki [4]: 418 nM
Ratio Ki [5]: 172
Ratio Ki [6]: 48.4
Ratio Ki [7]: 0.63

O[C@@H](CN1CCN2C[C@@H]1CC[C@H]2C(c1ccccc1)c1ccccc1)c1ccccc1
Ki [1]: 228 nM
Ki [2]: 204 nM
Ki [3]: 12900 nM
Ki [4]: 954 nM
Ratio Ki [5]: 63.2
Ratio Ki [6]: 4.6
Ratio Ki [7]: 0.89

O[C@@H](CN[C@H]1CC[C@@H](C(c2ccccc2)c2ccccc2)NC1)Cc1ccccc1
Ki [2]: 10.6 nM
Ki [3]: 1390 nM
Ki [4]: 170 nM
Ratio Ki [7]: 0.78

O[C@@H](CN[C@H]1CC[C@@H](C(c2ccccc2)c2ccccc2)NC1)c1ccc(F)cc1
Ki [3]: 2900 nM
Ki [4]: 1440 nM
Ratio Ki [5]: 12.2
Ratio Ki [6]: 6

O[C@H](CCN1CCN2C[C@@H]1CC[C@H]2C(c1ccccc1)c1ccccc1)c1ccc(F)cc1
Ki [1]: 19.9 nM
Ki [2]: 41.8 nM
Ki [3]: 11900 nM
Ki [4]: 388 nM
Ratio Ki [5]: 284
Ratio Ki [6]: 9.2
Ratio Ki [7]: 2.1

O[C@H](CN1CCN2C[C@@H]1CC[C@H]2C(c1ccccc1)c1ccccc1)c1ccccc1
Ki [1]: 1040 nM
Ki [2]: 266 nM
Ki [3]: 9510 nM
Ki [4]: 1730 nM
Ratio Ki [5]: 35.7
Ratio Ki [6]: 6.5
Ratio Ki [7]: 0.25

O[C@@H](Cc1ccccc1)CN1CCN2C[C@@H]1CC[C@H]2C(c1ccccc1)c1ccccc1
Ki [1]: 47 nM
Ki [2]: 16.8 nM
Ki [3]: 10300 nM
Ki [4]: 259 nM
Ratio Ki [5]: 615
Ratio Ki [6]: 15.4
Ratio Ki [7]: 0.35

COc1ccc(CN2CCN3C[C@@H]2CC[C@H]3C(c2ccccc2)c2ccccc2)cc1
Ki [1]: 22.5 nM
Ki [2]: 18.4 nM

O[C@H](CN[C@H]1CC[C@@H](C(c2ccccc2)c2ccccc2)NC1)Cc1ccccc1
Ki [1]: 28.9 nM
Ki [3]: 2600 nM
Ki [4]: 231 nM
Ratio Ki [5]: 103
Ratio Ki [6]: 9.1
Ratio Ki [7]: 0.87

O[C@H](CN1CCN2C[C@@H]1CC[C@H]2C(c1ccccc1)c1ccccc1)c1ccc(F)cc1
Ki [1]: 649 nM
Ki [2]: 160 nM
Ki [3]: 7340 nM
Ki [4]: 728 nM
Ratio Ki [5]: 45.9
Ratio Ki [6]: 4.5
Ratio Ki [7]: 0.24

O[C@@H](CN1CCN2C[C@@H]1CC[C@H]2C(c1ccccc1)c1ccccc1)c1ccc(F)cc1
Ki [1]: 142 nM
Ki [2]: 66.5 nM
Ki [3]: 7410 nM
Ki [4]: 319 nM
Ratio Ki [5]: 111
Ratio Ki [6]: 4.7
Ratio Ki [7]: 0.46

O[C@H](Cc1ccccc1)CN1CCN2C[C@@H]1CC[C@H]2C(c1ccccc1)c1ccccc1
Ki [1]: 148 nM
Ki [2]: 82.9 nM
Ki [3]: 11200 nM
Ki [4]: 730 nM
Ratio Ki [5]: 135
Ratio Ki [6]: 8.8
Ratio Ki [7]: 0.56

N#Cc1ccc(CN[C@H]2CC[C@@H](C(c3ccccc3)c3ccccc3)NC2)cc1
Ki [1]: 11.3 nM
Ki [2]: 9.1 nM
